Source: the RNAGym collection of RNA variant scans (doi:10.1126/science.aae0568)
Variants at the floor of the assay were thinned out.

B1: tRNA (parent)
chain: GUUCCGUUGGCGUAAUGGUAACGCGUCUCCCUCCUAAGGAGAAGACUGCGGGUUCGAGUCCCGUACGGAACG

Variants of: B1
Assay: yeast fitness relative to wild type (ratio to wild type); higher = fitter; tRNA-Arg(CCU), competitive growth, 37 C, YPD
In short: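 For this measurement, the tRNA-Arg(CCU) gene was varied by chemical synthesis at a 3% per-site mutation rate across 69 sites, and each variant was placed at the native genomic locus in Saccharomyces cerevisiae. The pooled strains went through a 24-hour competition in YPD at 37°C in six parallel replicates, with amplicons from start and end populations read by 100-nucleotide paired-end sequencing. Darwinian fitness relative to wild type followed from the change in each genotype's frequency. Genotypes needed ≥ 100 starting reads, and estimates < 0.5 were set to 0.5.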

Going from U2G C24A C46A A69U to U3C A14U A37U, the yeast fitness falls from 0.774 to ≤ 0.5.

Going from U2G C29G C49G to U3A C4U C33G C34G A57U, the yeast fitness rises from ≤ 0.5 to 0.63.

Going from U3A A37C C62U to U3A C22U C24A C27U A43C, the yeast fitness falls from 0.529 to 0.522.

U2G G12A C34A A37G and U3C C4A U16C G17A cannot be ordered by yeast fitness: ≤ 0.5 for the first, ≤ 0.5 for the second.

Compared with U3A G6C, U2G A21U A36U A45U A65U A70U is lower in yeast fitness: 0.662 for the first, ≤ 0.5 for the second.

Compared with U3A A21G G23C A65C, U2G G17A G23A G38C A40G is higher in yeast fitness: ≤ 0.5 for the first, 0.694 for the second.

U2G A15G G17A U28A C29U A45C A69C and U3C C5G A20G G63C C66G cannot be ordered by yeast fitness: ≤ 0.5 for the first, ≤ 0.5 for the second.

Going from U2G C5U to U3A C4U U8A G10A A21G U53A A65C A70G, the yeast fitness falls from 0.877 to ≤ 0.5.

Going from U2G G10A to U2G C33A C49G U64C G67C, the yeast fitness falls from 0.697 to ≤ 0.5.

U3A G12C A15C U19A C34U C49A G67A and U3A U7A U32C G41A cannot be ordered by yeast fitness: ≤ 0.5 for the first, ≤ 0.5 for the second.

Going from U3A U13C G25A to U2G C11G U19C A20G C24U C31G, the yeast fitness falls from 0.67 to ≤ 0.5.

U2G G6A G12A C27U A36U C60G and U3A G48C U54C C55A cannot be ordered by yeast fitness: ≤ 0.5 for the first, ≤ 0.5 for the second.

Compared with U2G A14U A21C A36C C49A A65G C66G, U3C A14U A40G C61G is higher in yeast fitness: ≤ 0.5 for the first, 0.567 for the second.

First: U2G C27U C46U
Second: U3A C22U U28A A37U G51C C66U
The yeast fitness of the first is higher: 0.999 for the first, ≤ 0.5 for the second.

U3A G17A C22U A45G and U3A G50C G51C G56A cannot be ordered by yeast fitness: ≤ 0.5 for the first, ≤ 0.5 for the second.

First: U2G C31G A37G
Second: U3A G25A A37U C61A
The yeast fitness of the first is higher: 0.605 for the first, ≤ 0.5 for the second.

U2G C4A C22U U28G A42U C61U and U3A C24U C31G A37G cannot be ordered by yeast fitness: ≤ 0.5 for the first, ≤ 0.5 for the second.

Going from U3C A36U A69U to U3C A21C, the yeast fitness rises from ≤ 0.5 to 0.831.

First: U3C C4U A15G U26A U32A C62U G67C
Second: U3C A20C A45C C49U
The yeast fitness of the first is higher: 0.613 for the first, ≤ 0.5 for the second.

First: U3C C5A C66U
Second: U3A C29G G50A
The yeast fitness of the first is higher: 0.605 for the first, ≤ 0.5 for the second.

Going from U3A G17C C29U to U2G C30G C61U G68A, the yeast fitness rises from ≤ 0.5 to 0.531.

First: U3A G58A
Second: U3A G25A G38A
The yeast fitness of the first is higher: 1.01 for the first, 0.583 for the second.

U3C C4G G23C and U2G C22U U32C A43C G50C cannot be ordered by yeast fitness: ≤ 0.5 for the first, ≤ 0.5 for the second.

Compared with U3A U7G A14U G25A G41C C46U U59C C61A, U3A C5A G23A G68U is higher in yeast fitness: ≤ 0.5 for the first, 0.816 for the second.

Going from U3A C31A C55U to U2G C62U, the yeast fitness rises from ≤ 0.5 to 0.863.

First: U3A G38C G41C A65G
Second: U3A C27U C60A
The yeast fitness of the first is higher: 0.78 for the first, ≤ 0.5 for the second.

First: U3C C5U
Second: U3C A42U G63A
The yeast fitness of the first is higher: 0.836 for the first, ≤ 0.5 for the second.

U3C A40U C49A C62A and U2G C11G C49A C60U G68C cannot be ordered by yeast fitness: ≤ 0.5 for the first, ≤ 0.5 for the second.

Compared with U2G U16G C27A A36C G51A, U3A U7A A43C G56A is lower in yeast fitness: 0.536 for the first, ≤ 0.5 for the second.

Going from U3C A65G G68C to U2G G12A A15U C24G U53A U64A, the yeast fitness falls from 0.561 to ≤ 0.5.

Compared with U2G U47G G67U, U3A A36U A57G G63C is higher in yeast fitness: ≤ 0.5 for the first, 0.681 for the second.

U3A A15U A21C G39C A43G U54C and U3A A15C G44A A57U cannot be ordered by yeast fitness: ≤ 0.5 for the first, ≤ 0.5 for the second.

Going from U3A C5A U8G G10A C31U U47C to U3A C11A C33U G58C, the yeast fitness falls from 0.632 to ≤ 0.5.

Going from U2G A21C C22U A70U to U3A A65C, the yeast fitness rises from ≤ 0.5 to 0.879.

U3C A14U A15C C31G A43U and U3C A14C G44C G50C U54C C55A cannot be ordered by yeast fitness: ≤ 0.5 for the first, ≤ 0.5 for the second.

Compared with U3A C11A A20G G39A G51A U53A G63C, U3C A21C A45C C49U is higher in yeast fitness: ≤ 0.5 for the first, 0.532 for the second.

Compared with U2G C55U C62G C66A, U2G A42U U47A is higher in yeast fitness: 0.577 for the first, 0.738 for the second.

Going from U3C A57C to U3A C27G A43G, the yeast fitness falls from 0.504 to ≤ 0.5.

Going from U3A C27U A37G G41C U64C A70C to U2G C61G, the yeast fitness rises from ≤ 0.5 to 0.556.

Going from U3A U13A C22U C24U to U3A G39A C49U, the yeast fitness rises from ≤ 0.5 to 0.559.

U3C A37U G51A C62U and U2G G9C G12A U32C A42C C46A A65U cannot be ordered by yeast fitness: ≤ 0.5 for the first, ≤ 0.5 for the second.

Variant U3A G48A A57U has a yeast fitness of 0.591.
